From the array DNA melting data of Ke et al. (doi:10.1101/2024.01.08.574731)

What was measured:
[1] = folding enthalpy; higher = less favourable; fluorescence melt of hairpins on a sequencing array, two-state fit; details: sodium 0.088 M
In short: (§1)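 Bootstrapped two-state fits yielded melting temperature and folding enthalpy for library hairpins. Cy3 fluorescence, with annealed Cy3 and quencher oligos, was imaged on a sequenced MiSeq flow cell in 50 mM Na-HEPES pH 8.0, 25 mM NaCl in 2.5 °C steps up to 60 °C, and normalised to pre-quench Cy3 and to control constructs. Four replicates were combined by inverse variance, and fitted temperatures were raised by 9.35 °C to match UV melts.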

[2] = melting temperature; fluorescence melt of hairpins on a sequencing array, two-state fit, raised by 9.35 °C to match UV melts; details: sodium 0.088 M
In short: as §1

Row | Sequence | folding enthalpy [1] | Tm [2]
1 | GCAACCGAAAGGTTGTGC ((((((....)))..))) | -20.5 kcal/mol | 65.7 °C
2 | GCGGGTGGAAACACTCGC (((.(((....))).))) | -40.8 kcal/mol | 60.7 °C
3 | GATCCTACGAGGATC ((((((...)))))) | -29.5 kcal/mol | 53.4 °C
4 | GCAGCTGCGAAAGCATGC (((..(((....)))))) | -11.6 kcal/mol | 45.1 °C
5 | GTTCCCCGAAAGGGAAC (((.(((....)))))) | -29.6 kcal/mol | 61.2 °C
6 | GATCTTGGAAACAAGATC (((((((....))))))) | -42.3 kcal/mol | 55.9 °C
7 | GACCACGAAAGTGAGTC ((((((....))).))) | -30.5 kcal/mol | 52.2 °C
8 | GAGGCCGAAAGGCAGCTC ((((((....)))..))) | -13.7 kcal/mol | 50.6 °C
9 | GAAAGTGGAAACACCTTC (((.(((....))).))) | -9.58 kcal/mol | 28.8 °C
10 | GCTGTGCGAAAGCGGAGC (((..((....))..))) | -22 kcal/mol | 54.9 °C
11 | GCATGCGAAAGCAACTGC ((((((....)))..))) | -14.2 kcal/mol | 40.2 °C
12 | GTGATCGAAAGATGTCAC ((((((....)))..))) | -13.7 kcal/mol | 29.9 °C
13 | GTTACCGAAAGGTTGAAC ((((((....)))..))) | -12.8 kcal/mol | 29.2 °C
14 | GATCCGCGAAAGCGAATC (((.(((....))).))) | -20.2 kcal/mol | 49.2 °C
15 | GCAGCGCGAAAGCGCCGC ((.((((....)))).)) | -15.5 kcal/mol | 67.4 °C
16 | GTCAGAGCGAAAGCTGAC (((..(((....)))))) | -26.4 kcal/mol | 49.3 °C
17 | GCGATGGGTCGC ((((....)))) | -23.4 kcal/mol | 54.4 °C
18 | TTGCTGAAAAGCAA (((((....))))) | -16.2 kcal/mol | 49.2 °C
19 | GCGAAGCGAAAGCACCGC (((..((....))..))) | -9.92 kcal/mol | 43.8 °C
20 | GTCTCTGGAAACAGAGAC (((((((....))))))) | -42.5 kcal/mol | 62.8 °C
21 | GATCGTTCAAACGATC ((((((....)))))) | -42.7 kcal/mol | 55 °C
22 | GATCGTATACACGATC ((((((....)))))) | -38.4 kcal/mol | 53.9 °C
23 | GCGATGGTTCGC ((((....)))) | -24.5 kcal/mol | 49.8 °C
24 | GATCAGGCTGCTGATC ((((((....)))))) | -46.2 kcal/mol | 50.4 °C

Row | Sequence | folding enthalpy [1] | Tm [2]
25 | GCGGAGGGCCGC ((((....)))) | -15.4 kcal/mol | 53.9 °C
26 | GCCGCCCCGAAAGGGGGC (((..(((....)))))) | -6.87 kcal/mol | 67.5 °C
27 | GGATGGCGAAAGCCGTCC (((.(((....))).))) | -28.8 kcal/mol | 68.8 °C
28 | GACCTTGAAAAAGGTC ((((((....)))))) | -33.4 kcal/mol | 56.8 °C
29 | GCATTGCGAAAGCTTTGC (((..((....))..))) | -21.4 kcal/mol | 49.1 °C
30 | GAATGCGAAAGCAGATTC ((((((....)))..))) | -15.6 kcal/mol | 43.2 °C
31 | GAATCCCGAAAGGGTTC (((.(((....)))))) | -17.9 kcal/mol | 48.1 °C
32 | GCAGGTGGAAACGCTTGC (((.(.(....).).))) | -23 kcal/mol | 46.6 °C
33 | GCAAACGAAAGTTACTGC ((((((....)))..))) | -13.3 kcal/mol | 27.3 °C
34 | GCGGTGCGAAAGCAAAGC ((..(((....)))..)) | -32.1 kcal/mol | 63.3 °C
35 | GATCTGCGTTCAGATC ((((((....)))))) | -37.5 kcal/mol | 48.8 °C
36 | GGCTACGAAAGTATGCC ((((((....))).))) | -37.8 kcal/mol | 54.6 °C
37 | GGTGCCCGAAAGGGACC (((.(((....)))))) | -21.5 kcal/mol | 58.1 °C
38 | GATCGAGTCTTCGATC ((((((....)))))) | -37.6 kcal/mol | 58.4 °C
39 | GGATGCGCGAAAGCGTCC (((..(((....)))))) | -12.3 kcal/mol | 41 °C
40 | GCTCCGCGAAAGCCGTGC ((.(.((....)).).)) | -9.49 kcal/mol | 39.1 °C
41 | GATAAGCGAAAGCTGATC (((.(((....))).))) | -26.3 kcal/mol | 47.5 °C
42 | GGCCAACGAAAGTTCGCC (((.(((....))).))) | -40.2 kcal/mol | 47 °C
43 | GACATCCCGAAAGGGGTC (((..(((....)))))) | -11.1 kcal/mol | 34.4 °C
44 | GATCCGCAGGCGGATC ((((((....)))))) | -28.3 kcal/mol | 66.6 °C
45 | GCATGCGGAAACGTATGC ((((.((....)).)))) | -41.4 kcal/mol | 56.1 °C
46 | GATCCCATCAGGGATC ((((((....)))))) | -36.3 kcal/mol | 65.7 °C
47 | GCTGTTCGAAAGAATAGC (((.(((....))).))) | -44.9 kcal/mol | 53.2 °C
48 | GGAAAAGGAAACTTTTCC (((((((....))))))) | -39.6 kcal/mol | 52.7 °C

Row | Sequence | folding enthalpy [1] | Tm [2]
49 | GCGTTTCTACGC ((((....)))) | -23.3 kcal/mol | 53.8 °C
50 | GAGTTCGGAAACGGATTC ((.(.((....)).).)) | -17.4 kcal/mol | 27.3 °C
51 | GTTGGAGGAAACTCCAGC (.(((((....))))).) | -21.1 kcal/mol | 47.6 °C
52 | GAACACGAAAGTGTATTC ((((((....)))..))) | -9.83 kcal/mol | 33.6 °C
53 | GGACTTCGAAAGAACTCC (((.(((....))).))) | -13.2 kcal/mol | 29.6 °C
54 | GGGTCCGAAAGGAATCCC ((((((....)))..))) | -22.1 kcal/mol | 46.7 °C
55 | GCCGGGGCGAAAGCCGGC (((..(((....)))))) | -20 kcal/mol | 69 °C
56 | GCCGAGCCGAAAGGCGGC (((..(((....)))))) | -12.7 kcal/mol | 68.7 °C
57 | GTTTCGGGAAACTGAAGC (.(((.(....).))).) | -11.2 kcal/mol | 37.9 °C
58 | GTACAGCGAAAGCTTAC (((.(((....)))))) | -13.1 kcal/mol | 38.1 °C
59 | GATCACGGCCGTGATC ((((((....)))))) | -49.1 kcal/mol | 66.3 °C
60 | GCCACGCGAAAGCTTAGC ((.(.((....)).).)) | -6.78 kcal/mol | 30.1 °C
61 | GATCGAAGAATCGATC ((((((....)))))) | -28.4 kcal/mol | 47.1 °C
62 | GCATGGGGAAACCTGTGC (((..((....))..))) | -30.3 kcal/mol | 44.3 °C
63 | GCTACCTCGAAAGAGAGC (((..(((....)))))) | -16.3 kcal/mol | 30.1 °C
64 | GTCCGCGGAAACGCGAAC ((.((((....)))).)) | -16.5 kcal/mol | 50.9 °C
65 | GATTGCGAAAGCAGTATC ((((((....)))..))) | -10.9 kcal/mol | 32.1 °C
66 | GATCAGGGTTCTGATC ((((((....)))))) | -42.1 kcal/mol | 50.8 °C
67 | GGCATACGAAAGTAGCC (((.(((....)))))) | -24.4 kcal/mol | 52.7 °C
68 | GCTAGCGAAAGCTTAGC ((((((....))).))) | -22.1 kcal/mol | 52.5 °C
69 | GTAGCACGAAAGTGATAC (((.(((....))).))) | -39 kcal/mol | 58.4 °C
70 | GATCGAAGAGTCGATC ((((((....)))))) | -31.6 kcal/mol | 47.5 °C
71 | GTCAACGAAAGTTTGGAC ((((((....)))..))) | -13.8 kcal/mol | 27.8 °C
72 | GGTCTCGAAAGAGGAACC ((((((....)))..))) | -16.9 kcal/mol | 35.1 °C

Row | Sequence | folding enthalpy [1] | Tm [2]
73 | GACAACGAAAGTTGAGTC ((((((....)))..))) | -11.2 kcal/mol | 34.8 °C
74 | GCGGGGCCGAAAGGCCGC (((..(((....)))))) | -10.2 kcal/mol | 59.6 °C
75 | GTTTACGAAAGTACAAC ((((((....))).))) | -11.9 kcal/mol | 30.4 °C
76 | GGAGTCGAAAGACGTCC ((((((....))).))) | -14.7 kcal/mol | 46 °C
77 | GCTTGGCGAAAGCCCAGC (((.(((....))).))) | -36.6 kcal/mol | 51.2 °C
78 | GCGTTGGGACGC ((((....)))) | -24.9 kcal/mol | 55.2 °C
79 | GCTGTCGAAAGACTAGC ((((((....))).))) | -24.4 kcal/mol | 50.3 °C
80 | AGAGAGAAATCTCT (((((....))))) | -8.28 kcal/mol | 23.2 °C
81 | GATCACAACTGTGATC ((((((....)))))) | -37.4 kcal/mol | 58.9 °C
82 | GCGCACGAAAGTGCCGC ((((((....))).))) | -17.5 kcal/mol | 62 °C
83 | GATCGAATCTTCGATC ((((((....)))))) | -42.4 kcal/mol | 54.2 °C
84 | GCGACCTGTCGC ((((....)))) | -26.5 kcal/mol | 68.3 °C
85 | GAGTCGGCGAAAGCCCTC (((..(((....)))))) | -9.6 kcal/mol | 25.6 °C
86 | GGAACTGCGAAAGCATCC (((..(((....)))))) | -6.59 kcal/mol | 24.6 °C
87 | GGGACATCGAAAGATCCC (((..(((....)))))) | -18.5 kcal/mol | 36.1 °C
88 | GGGTTGAAAAACCC (((((....))))) | -29.5 kcal/mol | 55.5 °C
89 | GGAAGTACGAAAGTATCC (((..(((....)))))) | -11.1 kcal/mol | 23.4 °C
90 | GAGTTCCGAAAGGATCTC (((.(((....))).))) | -29.3 kcal/mol | 47.3 °C
91 | GATTTCCGAAAGGAATC (((.(((....)))))) | -16.4 kcal/mol | 42.9 °C
92 | GCTATGCGAAAGCTAAGC (((..((....))..))) | -17.2 kcal/mol | 47.6 °C
93 | GATCTCGATGGAGATC ((((((....)))))) | -33.4 kcal/mol | 52.9 °C
